# Results: ChEMBL document CHEMBL1124397, “A novel class of "GABAergic" agents: 1-aryl-3-(aminoalkylidene)oxindoles” (J Med Chem, 1989)
# What was measured:
# [1] = molecular target: GABA-A receptor; anion channel (Rattus norvegicus) (UniProt O09028+P15431+P18506+P18508+P19969+P20236+P23574+P23576+P28471+P28473+P30191+P62813+P63079+P63138+Q91ZM7+Q9ES14); test: Antagonism of mercaptopropionic acid (MPA) induced convulsions in mouse; format: functional, organism-based
# [2] = tested on: P23576; test: Administered at a dose 320 umol/kg intraperitoneally before [3H]Flunitrazepam ([3H]-FNP) in mouse brain expressed as percent of control; format: functional, tissue-based
# P23576, sequence (P23576 whole entry): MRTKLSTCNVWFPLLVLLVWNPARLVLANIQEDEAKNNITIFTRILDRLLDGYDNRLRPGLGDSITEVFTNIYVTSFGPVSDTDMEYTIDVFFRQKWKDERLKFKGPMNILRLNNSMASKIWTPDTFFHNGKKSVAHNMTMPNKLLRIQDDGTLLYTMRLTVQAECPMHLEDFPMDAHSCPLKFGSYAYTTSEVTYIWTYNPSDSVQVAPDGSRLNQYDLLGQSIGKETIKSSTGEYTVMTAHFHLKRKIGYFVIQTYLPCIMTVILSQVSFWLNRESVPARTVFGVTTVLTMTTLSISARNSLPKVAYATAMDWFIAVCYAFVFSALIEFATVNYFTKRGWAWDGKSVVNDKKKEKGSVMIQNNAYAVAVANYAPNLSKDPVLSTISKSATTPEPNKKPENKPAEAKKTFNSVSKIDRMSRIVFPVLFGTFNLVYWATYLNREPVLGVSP
# Outline: (§1)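 Mice in groups of five received test compound or vehicle ip 1 h before 200 μCi/kg [3H]FNP iv and were killed 20 min later. Brains were homogenized in 40 volumes of ice-cold 50 mM Tris-HCl pH 7.7. Triplicate 1.0-mL samples were filtered on glass fiber, washed with cold buffer and counted. Bound FNP is given as % of vehicle-treated mice.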
# [3] = Ability to displace [3H]flunitrazepam ([3H]-FNP) binding to mouse brain after intraperitoneal administration at a dose 320 umol/kg; format: functional, organism-based; conditions: at 320 µmol/kg
# Outline: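 Mice in groups of five got test agent or vehicle ip 1 h before iv [3H]FNP at 200 μCi/kg, then were killed 20 min later by cervical dislocation. Brains were frozen and homogenized in 40 volumes of ice-cold 50 mM Tris-HCl pH 7.7. Triplicate samples were filtered on glass fiber, washed with cold buffer and counted. Bound label is expressed as % of vehicle-treated mice.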
# [4] = tested on: Mus musculus; test: Activity tested to antagonise cyclic GMP after administration of isoniazid in mouse brain; format: functional
# [5] = Toxicity measured in mouse by subcutaneous administration; format: organism-based; conditions: in vivo, sc
# Outline: (§2)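 Mouse LD50 in mg/kg after sc or ip dosing, by the route named in each line.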
# [6] = Toxicity was measured in mouse by intraperitoneal administration; value ranges from 32-100; conditions: in vivo, ip; outline: as §2
# [7] = tested on: Mus musculus; test: Compound was tested for enhancement of [3H]Flunitrazepam ([3H]FNP) binding to mouse brain after intraperitoneal administration at a dose 10uM/kg, expressed as percent of control; format: functional; outline: as §1
# [8] = tested on: Mus musculus; test: Compound was tested for enhancement of [3H]flunitrazepam ([3H]-FNP) binding to mouse brain after intraperitoneal administration at a dose 3.2uM/kg, expressed as percent of control; format: functional; outline: as §1
# [9] = tested on: Mus musculus; test: Compound was tested for enhancement of [3H]Flunitrazepam ([3H]FNP) binding to mouse brain after intraperitoneal administration at a dose 32uM/kg, expressed as percent of control; format: functional; outline: as §1
# [10] = tested on: Mus musculus; test: Activity to antagonise mercaptopropionic acid (MPA) induced convulsions in mouse after subcutaneous administration; format: functional; conditions: sc
# Outline: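 Male Swiss CD mice (17–21 g), fasted 18 h, in groups of five. […] One hour later MPA 32 mg/kg ip. Protection meant no convulsions during 10 min of observation.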
# [11] = Toxicity was measured in mouse by intraperitoneal administration; conditions: in vivo, ip; outline: as §2
# [12] = tested on: Mus musculus; test: Activity to antagonise cyclic GMP after administration of isoniazid in mouse brain; value ranges from 3.2-10; format: functional
# [13] = tested on: Mus musculus; test: Activity to antagonise cyclic GMP after administration of isoniazid in mouse brain; value ranges from 1-3.2; format: functional
SMILES,ED50 [1] [mg/kg],also measured
CN(C)/C=C1\C(=O)N(c2cccc(Br)c2)c2ccccc21,> 100,
CN1CCC/C1=C1/C(=O)N(c2ccccc2)c2ccccc21,> 100,Control [2]: 143%
C/C(=C1/C(=O)N(c2ccccc2)c2cc(Cl)ccc21)N(C)C,35.9,
Oc1c(C2=NCCCCC2)c2ccccc2n1-c1cccc(Cl)c1,> 100,Control [2]: 138%
Cc1cccc(N2C(=O)/C(=C\N(C)C)c3ccccc32)c1,14.1,[3H]flunitrazepam binding [3]: 184%
CC(=N)c1c(O)n(-c2cccc(Cl)c2)c2ccccc12,> 100,[3H]flunitrazepam binding [3]: 103%
N=C(c1c(O)n(-c2cccc(Cl)c2)c2ccccc12)C(F)(F)F,> 56,
COc1ccc(N2C(=O)/C(=C3/CCCN3C)c3ccccc32)cc1F,5.6,Control [2]: 225%
C/C(=C1/C(=O)N(c2cccc(Cl)c2)c2ccccc21)N(C)C,13.3,ED50 [4]: 1 mg/kg
CN(C)/C=C1\C(=O)N(c2cc(Cl)cc(Cl)c2)c2ccccc21,> 100,[3H]flunitrazepam binding [3]: 153%
CN1CCC/C1=C1/C(=O)N(c2ccccc2)c2cc(Cl)ccc21,> 100,Control [2]: 158%
O=C1/C(=C\n2ccnc2)c2ccccc2N1c1cccc(Cl)c1,> 100,Control [2]: 139%
CN(C)/C=C1\C(=O)N(c2cccc(Cl)c2)c2c(Cl)cccc21,> 100,[3H]flunitrazepam binding [3]: 169%
Cc1ccccc1N1C(=O)/C(=C\N(C)C)c2ccccc21,18,
CN(C)/C=C1\C(=O)N(c2cccc(C(=O)N(C)C)c2)c2ccccc21,> 100,
CN1CCC/C1=C1/C(=O)N(c2ccc(Cl)cc2)c2ccccc21,> 56,Control [2]: 127%
COc1ccc(N2C(=O)/C(=C(/C)N(C)C)c3ccccc32)cc1Cl,2.8,
CN(C)/C=C1\C(=O)N(c2cccc(Cl)c2)c2ccc(Cl)cc21,> 100,
CSc1ccc(N2C(=O)/C(=C\N(C)C)c3ccccc32)cc1,56,
CN(C)/C=C1\C(=O)N(c2cccc([N+](=O)[O-])c2)c2ccccc21,> 100,[3H]flunitrazepam binding [3]: 171%
COc1ccc(Cl)cc1N1C(=O)/C(=C\N(C)C)c2ccccc21,> 100,[3H]flunitrazepam binding [3]: 149%
CCc1cccc(N2C(=O)/C(=C\N(C)C)c3ccccc32)c1,14.1,
COc1c(C)cc(N2C(=O)/C(=C\N(C)C)c3ccccc32)cc1Cl,15.3,
CN(C)/C=C1\C(=O)N(c2cccc(-c3ccccc3)c2)c2ccccc21,> 100,
COc1ccc(N2C(=O)/C(=C\N(C)C)c3ccccc32)cc1Cl,7.2,[3H]flunitrazepam binding [3]: 244%
COc1ccc(N2C(=O)/C(=C3/CCCN3C)c3ccccc32)cc1Cl,,LD50 [5]: ≥ 320 mg/kg; Control [2]: 220%; LD50 [6]: 32 mg/kg; Control [7]: 128%; Control [8]: 115%; Control [9]: 159%; ED50 [10]: 3.6 mg/kg

SMILES,ED50 [1] [mg/kg],also measured
NC(=O)CCC/N=C(\c1ccc(Cl)cc1)c1cc(F)ccc1O [PROGABIDE],> 100,LD50 [5]: > 1000 mg/kg; LD50 [11]: ~1000 mg/kg; ED50 [4]: < 32 mg/kg
CN1CCC/C1=C1/C(=O)N(c2cccc(Cl)c2)c2cc(Cl)ccc21,> 100,Control [2]: 189%
CN(C)/C=C1\C(=O)N(c2cccc(Cl)c2)c2cccc(Cl)c21,> 100,
C/C(=C1/C(=O)N(c2ccccc2)c2cc(Cl)ccc21)N1CCCC1,> 56,[3H]flunitrazepam binding [3]: 213%
CN(C)/C=C1\C(=O)N(c2ccc(N(C)C)cc2)c2ccccc21,> 100,
CN(C)/C=C1\C(=O)N(c2ccccc2)c2ccccc21,> 100,
N=Cc1c(O)n(-c2cccc(Cl)c2)c2ccccc12,22.1,[3H]flunitrazepam binding [3]: 134%
Cc1ccc(N2C(=O)/C(=C\N(C)C)c3ccccc32)cc1,56,
CCN(/C=C1\C(=O)N(c2cccc(Cl)c2)c2ccccc21)CC,18,
O=C1/C(=C\N2CCCCC2)c2ccccc2N1c1cccc(Cl)c1,> 56,[3H]flunitrazepam binding [3]: 131%
CCC/N=C/c1c(O)n(-c2cccc(Cl)c2)c2ccccc12,> 56,
C/C(=C1/C(=O)N(c2cccc(C)c2)c2ccccc21)N(C)C,17.8,
CN(C)/C=C1\C(=O)N(c2ccccc2Cl)c2ccccc21,> 100,ED50 [12]: 3.2 mg/kg
CC(=N)c1c(O)n(-c2ccccc2)c2cc(Cl)ccc12,> 56,
CN1CCC/C1=C1/C(=O)N(c2ccccc2)c2cccc(Cl)c21,> 100,Control [2]: 190%
COc1ccc(-n2c(O)c(C3=NCCC3)c3ccccc32)cc1F,56,
COc1ccc(N2C(=O)/C(=C\N(C)C)c3ccccc32)cc1C,9.1,
C/N=C\c1c(O)n(-c2cccc(Cl)c2)c2ccccc12,> 100,[3H]flunitrazepam binding [3]: 119%
CN(C)/C=C1\C(=O)N(c2cc(Cl)ccc2Cl)c2ccccc21,> 100,[3H]flunitrazepam binding [3]: 147%; ED50 [4]: ~10 mg/kg
COc1ccc(N2C(=O)/C(=C\N(C)C)c3ccccc32)cc1,48.2,[3H]flunitrazepam binding [3]: 153%
COc1ccc(N2C(=O)/C(=C\N(C)C)c3ccccc32)cc1F,6.6,[3H]flunitrazepam binding [3]: 194%
CN1CCC/C1=C1/C(=O)N(c2cccc(C#N)c2)c2ccccc21,> 100,Control [2]: 121%
COc1ccc(N2C(=O)/C(=C\N(C)C)c3ccccc32)cc1OC,> 100,[3H]flunitrazepam binding [3]: 138%; ED50 [4]: < 10 mg/kg
O=C1/C(=C\N2CCCC2)c2ccccc2N1c1cccc(Cl)c1,> 100,
COc1cccc(N2C(=O)/C(=C\N(C)C)c3ccccc32)c1,27.9,[3H]flunitrazepam binding [3]: 217%; ED50 [4]: < 10 mg/kg
COc1ccc2c(c1)/C(=C/N(C)C)C(=O)N2c1cccc(Cl)c1,> 100,

SMILES,ED50 [1] [mg/kg],also measured
Oc1c(C2=NCCCCC2)c2ccccc2n1-c1ccccc1,> 100,
O=C1/C(=C\N2CCOCC2)c2ccccc2N1c1cccc(Cl)c1,> 100,[3H]flunitrazepam binding [3]: 121%
CN(/C=C1\C(=O)N(c2cccc(Cl)c2)c2ccccc21)Cc1ccccc1,> 100,Control [2]: 135%
CN(C)/C(=C1\C(=O)N(c2cccc(Cl)c2)c2ccccc21)c1ccccc1,> 100,
CCN1CCC/C1=C1/C(=O)N(c2cccc(Cl)c2)c2ccccc21,> 100,Control [2]: 164%
Oc1c(/C=N/Cc2ccccc2)c2ccccc2n1-c1cccc(Cl)c1,> 100,
CN(C)/C=C1\C(=O)N(c2ccc(Cl)cc2)c2ccccc21,> 100,
O=C1/C(=C2/CCCN2c2ccccc2)c2ccccc2N1c1cccc(Cl)c1,> 100,Control [2]: 125%
CN(/C=C1\C(=O)N(c2cccc(Cl)c2)c2ccccc21)c1ccccc1,> 100,[3H]flunitrazepam binding [3]: 133%
COc1ccc(N2C(=O)/C(=C(/C)N(C)C)c3ccccc32)cc1F,> 100,[3H]flunitrazepam binding [3]: 157%
O=C1/C(=C2/CCCN2Cc2ccccc2)c2ccccc2N1c1cccc(Cl)c1,> 100,Control [2]: 149%
CN(C)/C=C1\C(=O)N(c2cccc(Cl)c2)c2cc(Cl)ccc21,> 100,
CN(C)/C=C1\C(=O)N(c2cccc(O)c2)c2ccccc21,> 100,
CN(C)/C=C1\C(=O)N(c2cccc(C(F)(F)F)c2)c2ccccc21,22.2,[3H]flunitrazepam binding [3]: 131%
CN(C)/C=C1\C(=O)N(c2cccc(C=O)c2)c2ccccc21,> 100,
CN(C)/C=C1\C(=O)N(c2cccc(F)c2)c2ccccc21,39.9,
CN(C)/C=C1\C(=O)N(c2cccc(Cl)c2)c2ccccc21,26.1,ED50 [13]: 1 mg/kg
COc1ccc(N2C(=O)/C(=C(/C)N(C)C)c3ccccc32)cc1,> 100,
CCOc1cccc(N2C(=O)/C(=C\N(C)C)c3ccccc32)c1,27.9,
CN(C)C(=O)c1cccc(N2C(=O)/C(=C3/CCCN3C)c3ccccc32)c1,> 100,Control [2]: 164%
CN1CCCC/C1=C1/C(=O)N(c2cccc(Cl)c2)c2ccccc21,> 100,Control [2]: 135%
CCCN(/C=C1\C(=O)N(c2cccc(Cl)c2)c2ccccc21)CCC,> 100,
O=C1/C(=C2/CCCN2Cc2ccc(Cl)cc2)c2ccccc2N1c1cccc(Cl)c1,> 100,Control [2]: 131%
CN(C)/C=C1\C(=O)N(c2cccc(C#N)c2)c2ccccc21,> 100,[3H]flunitrazepam binding [3]: 192%
CCO/C=C1\C(=O)N(c2cccc(Cl)c2)c2ccccc21,> 100,
CN(C)/C=C1\C(=O)N(c2ccccc2)c2cc(Cl)ccc21,> 100,
